The source of these data is the array DNA melting data of Ke et al. (doi:10.1101/2024.01.08.574731).

Data set [1] in a line: folding enthalpy; higher = less favourable; fluorescence melt of hairpins on a sequencing array, two-state fit. The conditions noted are these: sodium 0.088 M. In short, it runs like this:
(§1)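 With Cy3 and quencher oligos annealed, library hairpins on a sequenced MiSeq flow cell were imaged for Cy3 fluorescence in 50 mM Na-HEPES pH 8.0, 25 mM NaCl, in 2.5 °C steps up to 60 °C. Melting temperature and folding enthalpy were derived from bootstrapped two-state fits of signals normalised to pre-quench Cy3 and to control constructs. Four replicates were combined by inverse variance, with fitted temperatures raised by 9.35 °C to match UV melts.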

The nature of data set [2]: melting temperature; fluorescence melt of hairpins on a sequencing array, two-state fit, raised by 9.35 °C to match UV melts. The conditions noted are these: sodium 0.088 M. An outline of the steps: as §1

Consider GACCGGGGAAACTCGGTC (((((.(....).))))), for which the folding enthalpy in data set [1] is -50.3 kcal/mol. The Tm in data set [2] is 56.3 °C.
On to GATCGAATCTTCGATC ((((((....)))))), for which the folding enthalpy in data set [1] is -42.4 kcal/mol. Moreover, the Tm in data set [2] turned out to be 54.2 °C.
In the same order, the values of GGCGTAGGAAACTGCGTC (.((.((....)).)).) are -19.5 kcal/mol and 44.1 °C.
In the case of GTCGTGGGAAACCACAAC ((.((((....)))).)), in data set [1], the folding enthalpy was -15.7 kcal/mol. Moreover, the Tm in data set [2] amounted to 40.3 °C.
Take ATGTCGAAAGACAT (((((....))))): the folding enthalpy in data set [1] is -19.6 kcal/mol. The Tm in data set [2] was 53.5 °C.
As for GGTCGCCGAAAGGCTACC (((.(((....))).))), in data set [1], the folding enthalpy is -21.2 kcal/mol. Also, the Tm in data set [2] was found to be 54.4 °C.
For GATCCGAAAGGATC (((((....))))), the folding enthalpy in data set [1] was -29.5 kcal/mol. In addition, the Tm in data set [2] was found to be 66.8 °C.
Take GGTTCCGGAAACGAAACC ((((.((....)).)))): the folding enthalpy in data set [1] was -24.8 kcal/mol. Besides, the Tm in data set [2] came out at 42.9 °C.
Consider GTCGGGGGAAACCTCGAC ((((.((....)).)))), for which, in data set [1], the folding enthalpy was -44.2 kcal/mol. In addition, the Tm in data set [2] is 55.5 °C.
For the sequence GCTGGAACGAAAGTTAGC (((..(((....)))))), the folding enthalpy in data set [1] was -18.1 kcal/mol. In addition, in data set [2], the Tm is 33.9 °C.
In the case of GATCGGCTATCCGATC ((((((....)))))), the folding enthalpy in data set [1] was -38.4 kcal/mol. In addition, the Tm in data set [2] stood at 55.8 °C.
The matching figures for GGTGACGAAAGTCATACC ((((((....)))..))): -13.6 kcal/mol and 40.7 °C.
Take GCCTTGCGAAAGCCATGC ((.(.((....)).).)): the folding enthalpy in data set [1] is -3.66 kcal/mol. The Tm in data set [2] worked out at 27 °C.
As for GATCTCCCGGAGATC ((((((...)))))), the folding enthalpy in data set [1] was -37.4 kcal/mol. Besides, in data set [2], the Tm is 53.8 °C.
Take GCAAGGTCGAAAGACTGC (((..(((....)))))): the folding enthalpy in data set [1] is -19.1 kcal/mol. Also, the Tm in data set [2] came to 40.5 °C.
The matching figures for GCATGGTCGAAAGACTGC (((..(((....)))))): -18.1 kcal/mol and 39.8 °C.
On to GTCTGGCGAAAGCCGGAC (((.(((....))).))), for which the folding enthalpy in data set [1] is -25.6 kcal/mol. Further, in data set [2], the Tm amounted to 69 °C.
The matching figures for GCAGTTGGAAACAACTAC (.(((((....))))).): -17.1 kcal/mol and 37.5 °C.
Consider GAGTACGGAAACGTACTC (((((((....))))))), for which the folding enthalpy in data set [1] was -42.5 kcal/mol. Besides, in data set [2], the Tm was 64 °C.
Regarding GCGTAGCGAAAGCTTGGC ((..(((....)))..)), in data set [1], the folding enthalpy was -7.38 kcal/mol. Further, in data set [2], the Tm amounted to 36.5 °C.
For the sequence GATCGGCTTCCCGATC ((((((....)))))), the folding enthalpy in data set [1] was -35.5 kcal/mol. The Tm in data set [2] amounted to 56.4 °C.
As for GCCGACGAAAGTCGAGGC ((((((....)))..))), the folding enthalpy in data set [1] was -16.5 kcal/mol. In addition, the Tm in data set [2] came to 59.5 °C.
Consider GCAGTCTCGAAAGAGTGC (((..(((....)))))), for which, in data set [1], the folding enthalpy is -25.4 kcal/mol. Moreover, in data set [2], the Tm was 45.8 °C.
Consider GCAAAAGCGAAAGCTTGC (((..(((....)))))), for which the folding enthalpy in data set [1] was -18.3 kcal/mol. In data set [2], the Tm turned out to be 51.4 °C.
For GCAAGGCGAAAGCAATGC (((..((....))..))), the folding enthalpy in data set [1] is -16 kcal/mol. Moreover, the Tm in data set [2] was 41.3 °C.
The matching figures for GTAAACGAAAGTTTCTAC ((((((....)))..))): -12.3 kcal/mol and 30.2 °C.
For the sequence GACAATGAAAATTGTC ((((((....)))))), the folding enthalpy in data set [1] was -31.3 kcal/mol. Further, in data set [2], the Tm worked out at 51.6 °C.
For GACGACGAAAGTCAAGTC ((((((....)))..))), the folding enthalpy in data set [1] was -23.8 kcal/mol. For the same sequence, the Tm in data set [2] is 45.9 °C.
Take GGGGTTGGAAACGACTCC ((.((.(....).)).)): in data set [1], the folding enthalpy was -23.1 kcal/mol. The Tm in data set [2] came to 41.6 °C.
The matching figures for GAGGCGGGAAACCACCTC ((((.((....)).)))): -36.9 kcal/mol and 49.1 °C.
Regarding GCAGGTGGAAACATCTGC ((((.((....)).)))), the folding enthalpy in data set [1] was -37.8 kcal/mol. Besides, the Tm in data set [2] was 52.9 °C.
In the same order, the values of GTGGTCGGAAACAACCAC (((((.(....).))))) are -29.4 kcal/mol and 45.4 °C.
Take GATCAAACGTTGATC ((((((...)))))): the folding enthalpy in data set [1] is -28.1 kcal/mol. In addition, the Tm in data set [2] turned out to be 39.5 °C.
For GGCTATCGAAAGATCGCC (((.(((....))).))), in data set [1], the folding enthalpy was -30.8 kcal/mol. In addition, the Tm in data set [2] amounted to 50.6 °C.
As for GACCTACGAAAGTAAGTC (((.(((....))).))), in data set [1], the folding enthalpy was -23.1 kcal/mol. The Tm in data set [2] stood at 38 °C.
Turning to GCGCGCGAAAGCGGCCGC ((((((....)))..))), the folding enthalpy in data set [1] was -15.3 kcal/mol. Besides, the Tm in data set [2] came out at 59 °C.
Regarding GTGAGGGGAAACCCCCAC (((.(((....))).))), the folding enthalpy in data set [1] is -31.5 kcal/mol. The Tm in data set [2] stood at 49.2 °C.
On to GAAGGCGCGAAAGCGTTC (((..(((....)))))), for which, in data set [1], the folding enthalpy was -9.37 kcal/mol. Also, the Tm in data set [2] came out at 30.9 °C.
As for GAGGCAGGAAACCGCCTC (((((.(....).))))), the folding enthalpy in data set [1] was -33.2 kcal/mol. For the same sequence, in data set [2], the Tm was 54.9 °C.
For the sequence GGTTGGGGAAACCCAACC (((((((....))))))), in data set [1], the folding enthalpy was -36.8 kcal/mol. In data set [2], the Tm was 66.4 °C.
Regarding GATCCGCTGCGGATC ((((((...)))))), in data set [1], the folding enthalpy was -48.3 kcal/mol. For the same sequence, the Tm in data set [2] was determined as 57.5 °C.
For GATCATTTATATGATC ((((((....)))))), the folding enthalpy in data set [1] was -35.6 kcal/mol. Moreover, the Tm in data set [2] was determined as 48.4 °C.
With GACCACCGAAAGGTCGTC (((.(((....))).))), the folding enthalpy in data set [1] is -29.5 kcal/mol. The Tm in data set [2] came out at 45.1 °C.
In the same order, the values of GCTTGGCGAAAGCGGAGC (((..((....))..))) are -16.8 kcal/mol and 48.6 °C.
Take GTTGGCTCGAAAGAGAAC (((..(((....)))))): the folding enthalpy in data set [1] is -17.1 kcal/mol. In addition, the Tm in data set [2] is 34.9 °C.
The matching figures for GCAGGGGCGAAAGCCTGC (((..(((....)))))): -17.6 kcal/mol and 53.7 °C.
Turning to GCGCACGAAAGTGCTCGC ((((((....)))..))), in data set [1], the folding enthalpy was -13.5 kcal/mol. In data set [2], the Tm is 48.4 °C.
As for GATGGGAAACCATC (((((....))))), the folding enthalpy in data set [1] was -26.5 kcal/mol. The Tm in data set [2] turned out to be 49.9 °C.
The matching figures for GAGTGGGGAAACCTGCTC (((..((....))..))): -26.6 kcal/mol and 39.8 °C.
Regarding GCGTTCGTACGC ((((....)))), the folding enthalpy in data set [1] is -22.1 kcal/mol. For the same sequence, the Tm in data set [2] turned out to be 58.3 °C.
Consider GATCAATGAGTTGATC ((((((....)))))), for which, in data set [1], the folding enthalpy is -37.1 kcal/mol. For the same sequence, the Tm in data set [2] amounted to 48.4 °C.
The matching figures for GCGAGTGCGAAAGCACGC (((..(((....)))))): -9.67 kcal/mol and 59 °C.
For the sequence GTGGAGCGAAAGCTACAC (((.(((....))).))), the folding enthalpy in data set [1] was -30.8 kcal/mol. The Tm in data set [2] was 68.2 °C.
On to GACGTTGGAAACAACGTC (((((((....))))))), for which, in data set [1], the folding enthalpy was -39.1 kcal/mol. The Tm in data set [2] turned out to be 68 °C.
In the case of GATCAAGCCGTTGATC ((((((....)))))), the folding enthalpy in data set [1] is -29.4 kcal/mol. Further, the Tm in data set [2] was 46.5 °C.
On to CGGGTCGGAAACGAACCG (((.(((....))).))), for which the folding enthalpy in data set [1] is -42.8 kcal/mol. In addition, in data set [2], the Tm is 59.6 °C.
For GTTCTGGGAAACCGGAAC ((((.((....)).)))), the folding enthalpy in data set [1] was -41.5 kcal/mol. For the same sequence, in data set [2], the Tm turned out to be 50.9 °C.
As for GGGCAAGGAAACTTGCTC (.(((((....))))).), the folding enthalpy in data set [1] was -27.9 kcal/mol. Also, in data set [2], the Tm stood at 52.7 °C.
The matching figures for GGCATCCGAAAGGACGCC (((.(((....))).))): -48.8 kcal/mol and 57.2 °C.
With GATCCTTAATAGGATC ((((((....)))))), the folding enthalpy in data set [1] was -39.1 kcal/mol. For the same sequence, the Tm in data set [2] was 50.1 °C.
As for GCGGTGCGAAAGCAAGGC ((..(((....)))..)), the folding enthalpy in data set [1] is -19.1 kcal/mol. Besides, the Tm in data set [2] was 51.2 °C.
In the same order, the values of GCAAGGAAACTTGC (((((....))))) are -26.6 kcal/mol and 53.3 °C.
Turning to GCGGCGCGAAAGCCCTGC ((.(.((....)).).)), the folding enthalpy in data set [1] is -18.3 kcal/mol. For the same sequence, the Tm in data set [2] is 45.6 °C.
Regarding GATCCCTTACGGGATC ((((((....)))))), in data set [1], the folding enthalpy was -38.9 kcal/mol. In data set [2], the Tm was determined as 61.5 °C.
The matching figures for GATCTAACGTTAGATC ((((((....)))))): -47 kcal/mol and 48.3 °C.
In the same order, the values of GCTCAGCGAAAGCAGGGC ((.(.((....)).).)) are -19 kcal/mol and 51.9 °C.
As to GCGGGGCCGAAAGGCCGC (((..(((....)))))), in data set [1], the folding enthalpy was -10.2 kcal/mol. Besides, the Tm in data set [2] amounted to 59.6 °C.
Consider GATCCTTACAGGATC ((((((...)))))), for which, in data set [1], the folding enthalpy was -34.2 kcal/mol. Also, the Tm in data set [2] came to 56 °C.
GATCGTAGAGACGATC ((((((....)))))): the folding enthalpy in data set [1] was -25.4 kcal/mol. In data set [2], the Tm worked out at 51.9 °C.
Consider GATCAAGCATTGATC ((((((...)))))), for which the folding enthalpy in data set [1] was -47.9 kcal/mol. Besides, the Tm in data set [2] turned out to be 52.1 °C.
The matching figures for GCACCGCGAAAGCAGGGC ((.(.((....)).).)): -16 kcal/mol and 57.5 °C.
In the case of GCTGTGGGAAACTGCAGC ((((..(....)..)))), the folding enthalpy in data set [1] is -20.3 kcal/mol. Besides, the Tm in data set [2] was determined as 48.1 °C.
As for GATAGACCGAAAGGTATC (((..(((....)))))), the folding enthalpy in data set [1] was -11.3 kcal/mol. Further, in data set [2], the Tm was 28.2 °C.
The matching figures for GAGCCTCCGAAAGGACTC (((..(((....)))))): -11.8 kcal/mol and 31.9 °C.
